Laboratory results: ChEMBL document CHEMBL2380229, “Design, synthesis, cytotoxic evaluation and tubulin inhibitory activity of 4-aryl-5-(3,4,5-trimethoxyphenyl)-2-alkylthio-1H-imidazole derivatives” (Bioorg Med Chem, 2013)
Calls of active or inactive are those of the source. The calls are words filed in the database; no cut-off is given here.

Legend:
AGS = assay: Cytotoxicity against human AGS cells assessed as growth inhibition after 48 hrs by MTT assay; assay type: functional, cell-based
In short: (§1)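 MTT assay. Cells seeded at 8000–10,000 viable cells per well and allowed 24 h before a 48 h compound exposure. MTT (5 mg/mL solution) added for a further 4 h, then formazan dissolved in DMSO. Absorbance read at 550 nm against a 690 nm reference. Two independent experiments in triplicate. IC50 by nonlinear regression, mean ± SD.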

NIH3T3 [1] = assay: Cytotoxicity against mouse NIH/3T3 cells assessed as growth inhibition after 48 hrs by MTT assay; assay type: functional, cell-based; conditions: NIH3T3, 48 h; in short: as §1
HT-29 = assay: Cytotoxicity against human HT-29 cells assessed as growth inhibition after 48 hrs by MTT assay; assay type: functional, cell-based; conditions: HT-29, 48 h; in short: as §1
MCF7 = assay: Cytotoxicity against human MCF7 cells assessed as growth inhibition after 48 hrs by MTT assay; assay type: functional, cell-based; conditions: MCF7, 48 h; in short: as §1
Ovis aries [2] = organism: Ovis aries; assay: Inhibition of sheep brain microtubule polymerization at 5 uM after 15 mins by UV-vis spectrophotometric analysis
In short: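 Purified tubulin (12 µM) in PEM buffer (100 mM PIPES pH 6.9, 1 mM MgSO4, 1 mM EGTA) preincubated 15 min with compound (5 µM final), then cooled to 0 °C. GTP added to 1 mM final. Assembly started by warming from 0 to 37 °C and followed by absorbance at 350 nm. Positive control at 2 µM final.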

Ovis aries [3] = organism: Ovis aries; assay: Inhibition of sheep brain microtubule polymerization at 2 uM after 15 mins by UV-vis spectrophotometric analysis
In short: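 Purified microtubule protein preincubated 15 min with compound in PEM buffer (100 mM PIPES pH 6.9, 1 mM MgSO₄, 1 mM EGTA), then cooled to 0 °C. GTP added (1 mM final), and assembly started by warming from 0 to 37 °C. Polymerization followed as absorbance change at 350 nm.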

NIH3T3 [4] = assay: Cell cycle arrest in mouse NIH/3T3 cells assessed as accumulation at S phase at 0.10 uM after 24 hrs by propidium iodide staining-based FACS flow cytometric analysis (reference value: 24.39%); assay type: functional
NIH3T3 [5] = assay: Cell cycle arrest in mouse NIH/3T3 cells assessed as accumulation at G2/M phase at 0.10 uM after 24 hrs by propidium iodide staining-based FACS flow cytometric analysis (reference value: 35.70%); assay type: functional
NIH3T3 [6] = assay: Cell cycle arrest in mouse NIH/3T3 cells assessed as accumulation at G0/G1 phase at 0.10 uM after 24 hrs by propidium iodide staining-based FACS flow cytometric analysis (reference value: 39.91%); assay type: functional

| Compound | IC50 (AGS) | IC50 (NIH3T3 [1]) | IC50 (HT-29) | IC50 (MCF7) | microtubule polymerization inhibition (active/inactive call) (Ovis aries [2]) | inhibition (Ovis aries [3]) | Activity (NIH3T3 [4]) | Activity (NIH3T3 [5]) | Activity (NIH3T3 [6]) |
| --- | --- | --- | --- | --- | --- | --- | --- | --- | --- |
| CCSc1nc(-c2cc(OC)c(OC)c(OC)c2)c(-c2cccc(OC)c2OC)[nH]1 | 39 µM | 27.2 µM | 36.7 µM | 22.9 µM | – | – | – | – | – |
| CCSc1nc(-c2cc(OC)c(OC)c(OC)c2)c(-c2ccccc2OC)[nH]1 | 40.7 µM | 36.2 µM | 18.6 µM | 11 µM | – | – | – | – | – |
| CCSc1nc(-c2cc(OC)c(OC)c(OC)c2)c(-c2ccc(OC)cc2)[nH]1 | 0.07 µM | 0.26 µM | 0.36 µM | 0.75 µM | Active | – | – | – | – |
| COc1ccc(/C=C\c2cc(OC)c(OC)c(OC)c2)cc1O [COMBRETASTATIN A4] | 0.04 µM | 0.02 µM | 0.18 µM | 0.4 µM | – | Active | – | – | – |
| CCSc1nc(-c2cc(OC)c(OC)c(OC)c2)c(-c2ccc(OC)c(OC)c2)[nH]1 | 37.2 µM | 14.1 µM | 21 µM | 13.2 µM | Active | – | – | – | – |
| COc1ccccc1-c1[nH]c(SC)nc1-c1cc(OC)c(OC)c(OC)c1 | 48.4 µM | 38.7 µM | 21.7 µM | 12.2 µM | – | – | – | – | – |
| COc1ccc(-c2[nH]c(SC)nc2-c2cc(OC)c(OC)c(OC)c2)c(OC)c1 | 23.2 µM | 11.9 µM | 18.6 µM | 4.15 µM | – | – | – | – | – |
| COc1ccc(-c2nc(SC)[nH]c2-c2ccc(OC)c(OC)c2)cc1OC | 34.8 µM | 35.8 µM | 24.1 µM | 17.2 µM | – | – | – | – | – |
| CCSc1nc(-c2cc(OC)c(OC)c(OC)c2)c(-c2ccc(OC)cc2OC)[nH]1 | 18.6 µM | 7.25 µM | 6.56 µM | 3.55 µM | – | – | – | – | – |
| CCSc1nc(-c2cc(OC)c(OC)c(OC)c2)c(-c2cc(OC)c(OC)c(OC)c2)[nH]1 | – | > 50 µM | > 50 µM | – | – | – | – | – | – |
| COc1cc(-c2nc(SC)[nH]c2-c2cc(OC)c(OC)c(OC)c2)cc(OC)c1OC | – | > 50 µM | > 50 µM | – | – | – | – | – | – |
| COc1ccc(-c2[nH]c(SC)nc2-c2cc(OC)c(OC)c(OC)c2)cc1OC | 10.6 µM | 6.01 µM | 4.82 µM | 4.04 µM | Active | – | – | – | – |
| CCSc1nc(-c2ccc(OC)c(OC)c2)c(-c2ccc(OC)c(OC)c2)[nH]1 | 33.6 µM | 27.6 µM | 21.2 µM | 15.1 µM | – | – | – | – | – |
| COc1ccc(-c2[nH]c(SC)nc2-c2cc(OC)c(OC)c(OC)c2)cc1 | 0.06 µM | 0.06 µM | 0.25 µM | 0.52 µM | Active | – | 7.07% | 91.93% | 1.01% |
| COc1cc(-c2nc(SC)[nH]c2-c2cccc(OC)c2OC)cc(OC)c1OC | 35.3 µM | 30.2 µM | 27.5 µM | 18.1 µM | – | – | – | – | – |
